According to ChEMBL document CHEMBL4229410, “Facile construction of fused benzimidazole-isoquinolinones that induce cell-cycle arrest and apoptosis in colorectal cancer cells” (Bioorg Med Chem, 2018):
Calls of active or inactive are those of the source. The rule behind the calls is not given here.

How the values were obtained:
[1] = tested on: HT-29; assay: Increase in PTEN expression in human HT-29 cells after 48 hrs by Western blot analysis; format: functional, cell-based
Outline: (§1)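 HT29 or SW620 cells were treated at 0, 25, 50 and 75 μM for 48 h and lysed in RIPA with protease and phosphatase inhibitors. Protein was quantified by BCA. 50 μg lysate was run on 8–15% SDS-PAGE and transferred to PVDF. Blocking was 5% BSA/TBST for 2 h; primary antibodies were applied overnight at 4 °C, then HRP secondary 1 h at room temperature.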

[2] = biological target: Vascular endothelial growth factor receptor 2 (Homo sapiens, UniProt P35968); assay: Inhibition of human VEGFR2 (R787 to P1253 residues) expressed in mammalian expression system assessed as residual activity at 5 uM by KINOMEscan assay relative to control
[3] = biological target: Serine/threonine-protein kinase Chk1 (Homo sapiens) (UniProt O14757); assay: Inhibition of human CHEK1 (M1 to G289 residues) expressed in bacterial expression system assessed as residual activity at 5 uM by KINOMEscan assay relative to control
Chain of Serine/threonine-protein kinase Chk1 (Homo sapiens) (O14757 whole entry, the tested form may be a part): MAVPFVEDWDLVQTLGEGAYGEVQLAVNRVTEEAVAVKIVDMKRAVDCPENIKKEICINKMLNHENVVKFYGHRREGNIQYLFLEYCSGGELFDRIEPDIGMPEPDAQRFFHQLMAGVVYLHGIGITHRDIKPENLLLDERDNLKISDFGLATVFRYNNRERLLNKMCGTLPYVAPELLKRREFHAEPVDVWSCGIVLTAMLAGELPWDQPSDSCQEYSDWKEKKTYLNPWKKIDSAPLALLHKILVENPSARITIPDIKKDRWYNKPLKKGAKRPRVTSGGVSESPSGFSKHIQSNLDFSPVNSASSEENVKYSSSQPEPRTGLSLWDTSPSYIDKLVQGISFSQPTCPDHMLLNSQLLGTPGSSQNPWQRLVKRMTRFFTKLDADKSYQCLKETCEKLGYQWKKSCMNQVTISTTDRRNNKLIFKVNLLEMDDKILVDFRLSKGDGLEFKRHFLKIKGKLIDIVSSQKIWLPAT

[4] = tested on: HT-29; assay: Induction of apoptosis in human HT-29 cells assessed as increase in PARP activation after 48 hrs by Western blot analysis; format: functional, cell-based; outline: as §1
[5] = biological target: SRSF protein kinase 3 (Homo sapiens, UniProt Q9UPE1); assay: Inhibition of human SRPK3 (P41 to P567 residues) expressed in bacterial expression system assessed as residual activity at 5 uM by KINOMEscan assay relative to control
Chain of SRSF protein kinase 3 (Q9UPE1 whole entry, the tested form may be a part): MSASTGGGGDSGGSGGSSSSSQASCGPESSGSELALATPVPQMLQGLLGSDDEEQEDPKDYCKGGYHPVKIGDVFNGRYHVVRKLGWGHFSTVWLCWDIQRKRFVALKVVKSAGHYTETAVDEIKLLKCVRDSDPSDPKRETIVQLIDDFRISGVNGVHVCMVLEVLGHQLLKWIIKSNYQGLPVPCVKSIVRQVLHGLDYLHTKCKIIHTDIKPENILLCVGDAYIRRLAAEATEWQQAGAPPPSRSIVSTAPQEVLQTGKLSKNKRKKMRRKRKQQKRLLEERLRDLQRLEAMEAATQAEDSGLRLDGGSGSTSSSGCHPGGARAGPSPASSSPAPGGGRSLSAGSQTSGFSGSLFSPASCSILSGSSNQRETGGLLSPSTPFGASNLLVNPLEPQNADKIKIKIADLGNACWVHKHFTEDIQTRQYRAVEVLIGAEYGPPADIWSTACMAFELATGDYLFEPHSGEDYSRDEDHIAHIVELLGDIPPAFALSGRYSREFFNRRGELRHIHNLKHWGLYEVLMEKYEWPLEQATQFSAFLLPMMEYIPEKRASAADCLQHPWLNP

[6] = biological target: NUAK family SNF1-like kinase 2 (Homo sapiens, UniProt Q9H093); assay: Binding affinity to human SNARK (P22 to A333 residues) expressed in mammalian expression system by KINOMEscan assay
[7] = biological target: TGF-beta receptor type-1 (Homo sapiens) (UniProt P36897); assay: Inhibition of human TGFBR1 (D179 to M503 residues) expressed in bacterial expression system assessed as residual activity at 5 uM by KINOMEscan assay relative to control
[8] = tested on: SW-620; assay: Induction of apoptosis in human SW620 cells assessed as necrotic cells at 25 uM after 48 hrs by Annexin-V-FITC/propidium iodide staining based flow cytometry (reference value: 0.9%); format: functional
[9] = tested on: HT-29; assay: Inhibition of colony formation in human HT-29 cells assessed as reduction in colony size at 25 to 75 uM treated for 48 hrs followed by compound washout and measured after 14 hrs by crystal violet staining based assay; format: functional, cell-based
[10] = tested on: SW-620; assay: Cell cycle arrest in human SW620 cells assessed as accumulation at G1-phase at 25 uM after 48 hrs by propidium iodide staining based flow cytometry (reference value: 40.56%); format: functional
[11] = biological target: Epidermal growth factor receptor (Homo sapiens, UniProt P00533); assay: Binding affinity to partial length human EGFR (R669 to V1011 residues) expressed in bacterial expression system by KINOMEscan assay
[12] = biological target: Atypical kinase COQ8A, mitochondrial (Homo sapiens, UniProt Q8NI60); assay: Inhibition of […] human ADCK3 (M280 to Q647 residues) expressed in bacterial expression system assessed as residual activity at 5 uM by KINOMEscan assay relative to control
Chain of Atypical kinase COQ8A, mitochondrial (Q8NI60 163-647 limits assumed): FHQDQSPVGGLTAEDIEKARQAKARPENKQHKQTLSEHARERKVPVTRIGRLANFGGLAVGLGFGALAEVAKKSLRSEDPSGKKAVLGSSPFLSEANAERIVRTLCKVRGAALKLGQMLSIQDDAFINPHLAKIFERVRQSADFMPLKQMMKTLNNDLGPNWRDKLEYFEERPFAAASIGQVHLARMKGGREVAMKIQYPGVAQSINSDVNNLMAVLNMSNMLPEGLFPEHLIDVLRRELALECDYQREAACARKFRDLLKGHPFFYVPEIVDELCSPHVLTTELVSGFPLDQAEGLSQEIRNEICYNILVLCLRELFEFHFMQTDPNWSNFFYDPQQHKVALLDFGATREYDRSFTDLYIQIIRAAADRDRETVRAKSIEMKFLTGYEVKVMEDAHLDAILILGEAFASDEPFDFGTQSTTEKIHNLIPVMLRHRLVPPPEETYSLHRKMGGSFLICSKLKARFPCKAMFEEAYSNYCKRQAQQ

[13] = tested on: HT-29; assay: Induction of apoptosis in human HT-29 cells assessed as live cells at 25 uM after 48 hrs by Annexin-V-FITC/propidium iodide staining based flow cytometry (reference value: 93.2%); format: functional
[14] = biological target: Inhibitor of nuclear factor kappa-B kinase subunit alpha (Homo sapiens, UniProt O15111); assay: Binding affinity to full length human IKKalpha (M1 to E745 residues) expressed in mammalian expression system by KINOMEscan assay
[15] = tested on: HT-29; assay: Effect on total mTOR expression in human HT-29 cells up to 75 uM after 48 hrs by Western blot analysis; format: ADME, cell-based; settings: ht-29, 48 h; outline: as §1
[16] = tested on: SW-620; assay: Induction of apoptosis in human SW620 cells assessed as early apoptotic cells at 25 uM after 48 hrs by Annexin-V-FITC/propidium iodide staining based flow cytometry (reference value: 0.4%); format: functional
[17] = biological target: Dual specificity mitogen-activated protein kinase kinase 1 (Homo sapiens, UniProt Q02750); assay: Binding affinity to full length human MEK1 (M1 to V393 residues) expressed in mammalian expression system by KINOMEscan assay
[18] = biological target: Insulin receptor (Homo sapiens, UniProt P06213); assay: Inhibition of human INSR (P997 to E1318 residues) expressed in mammalian expression system assessed as residual activity at 5 uM by KINOMEscan assay relative to control
Chain of Insulin receptor (P06213 28-758 limits assumed): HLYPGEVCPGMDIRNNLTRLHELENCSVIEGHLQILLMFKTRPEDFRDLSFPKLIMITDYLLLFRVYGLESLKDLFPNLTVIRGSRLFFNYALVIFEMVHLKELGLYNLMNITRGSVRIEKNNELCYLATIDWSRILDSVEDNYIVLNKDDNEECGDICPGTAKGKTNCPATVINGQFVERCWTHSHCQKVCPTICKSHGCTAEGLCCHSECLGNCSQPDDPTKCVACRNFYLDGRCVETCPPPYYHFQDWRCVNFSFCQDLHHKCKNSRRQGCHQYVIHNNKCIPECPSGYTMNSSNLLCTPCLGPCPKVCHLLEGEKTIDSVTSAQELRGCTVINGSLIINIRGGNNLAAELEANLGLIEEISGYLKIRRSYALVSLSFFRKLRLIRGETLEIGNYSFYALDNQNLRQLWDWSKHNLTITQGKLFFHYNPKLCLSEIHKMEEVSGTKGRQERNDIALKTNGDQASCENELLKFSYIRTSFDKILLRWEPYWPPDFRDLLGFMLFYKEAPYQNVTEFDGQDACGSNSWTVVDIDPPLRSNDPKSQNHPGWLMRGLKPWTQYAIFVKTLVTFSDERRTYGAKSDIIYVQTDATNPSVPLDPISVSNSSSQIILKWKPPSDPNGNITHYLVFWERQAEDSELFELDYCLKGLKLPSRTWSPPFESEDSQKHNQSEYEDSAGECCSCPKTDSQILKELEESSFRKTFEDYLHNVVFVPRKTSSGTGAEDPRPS
Chain of Insulin receptor (P06213 763-1382 limits assumed): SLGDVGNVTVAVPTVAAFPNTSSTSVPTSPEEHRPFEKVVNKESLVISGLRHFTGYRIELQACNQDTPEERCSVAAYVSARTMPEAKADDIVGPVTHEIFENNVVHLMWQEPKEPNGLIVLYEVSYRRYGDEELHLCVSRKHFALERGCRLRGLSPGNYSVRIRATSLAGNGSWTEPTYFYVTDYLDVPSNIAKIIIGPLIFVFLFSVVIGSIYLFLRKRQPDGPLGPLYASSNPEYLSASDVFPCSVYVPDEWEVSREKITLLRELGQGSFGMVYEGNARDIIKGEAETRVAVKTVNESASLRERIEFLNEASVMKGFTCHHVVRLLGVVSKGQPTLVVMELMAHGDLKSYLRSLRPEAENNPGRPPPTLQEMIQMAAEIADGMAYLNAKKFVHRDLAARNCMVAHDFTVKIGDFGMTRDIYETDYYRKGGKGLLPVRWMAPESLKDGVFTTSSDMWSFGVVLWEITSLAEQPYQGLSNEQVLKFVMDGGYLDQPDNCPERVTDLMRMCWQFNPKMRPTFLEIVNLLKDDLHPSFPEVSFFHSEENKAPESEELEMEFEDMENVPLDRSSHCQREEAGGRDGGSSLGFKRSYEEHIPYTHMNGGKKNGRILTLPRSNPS

[19] = biological target: Testis-specific serine/threonine-protein kinase 1 (Homo sapiens, UniProt Q9BXA7); assay: Binding affinity to full length human TSSK1B (M1 to Q367 residues) expressed in bacterial expression system by KINOMEscan assay
[20] = biological target: Mast/stem cell growth factor receptor Kit (Homo sapiens, UniProt P10721, T670I/V559D); assay: Binding affinity to human KIT (I571 to D952 residues) V559D/T670I double mutant expressed in bacterial expression system by KINOMEscan assay
[21] = tested on: SW-620; assay: Cell cycle arrest in human SW620 cells assessed as accumulation at S-phase at 25 uM after 48 hrs by propidium iodide staining based flow cytometry (reference value: 43.72%); format: functional
[22] = biological target: Tyrosine-protein kinase ZAP-70 (Homo sapiens) (UniProt P43403); assay: Inhibition of human ZAP70 (D20 to G299 residues) expressed in mammalian expression system assessed as residual activity at 5 uM by KINOMEscan assay relative to control
Chain of Tyrosine-protein kinase ZAP-70 (Homo sapiens) (P43403 whole entry, the tested form may be a part): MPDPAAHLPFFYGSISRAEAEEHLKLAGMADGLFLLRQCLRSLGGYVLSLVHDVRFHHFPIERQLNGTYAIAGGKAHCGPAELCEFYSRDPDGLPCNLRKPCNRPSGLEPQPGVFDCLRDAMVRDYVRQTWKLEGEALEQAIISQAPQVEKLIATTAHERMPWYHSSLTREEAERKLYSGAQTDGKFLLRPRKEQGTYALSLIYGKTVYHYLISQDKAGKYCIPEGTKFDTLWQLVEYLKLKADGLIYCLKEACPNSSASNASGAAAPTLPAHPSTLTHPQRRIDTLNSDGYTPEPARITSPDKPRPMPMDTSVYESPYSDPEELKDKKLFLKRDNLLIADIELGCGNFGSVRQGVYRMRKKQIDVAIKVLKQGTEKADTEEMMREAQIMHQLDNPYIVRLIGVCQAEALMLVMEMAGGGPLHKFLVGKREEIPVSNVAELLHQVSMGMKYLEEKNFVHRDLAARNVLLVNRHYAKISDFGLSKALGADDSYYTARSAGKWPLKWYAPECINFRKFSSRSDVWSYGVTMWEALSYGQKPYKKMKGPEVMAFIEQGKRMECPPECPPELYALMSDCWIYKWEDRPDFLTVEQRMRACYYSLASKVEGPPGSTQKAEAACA

[23] = biological target: Serine/threonine-protein kinase 32C (Homo sapiens, UniProt Q86UX6); assay: Inhibition of human YANK3 (M68 to G486 residues) expressed in bacterial expression system assessed as residual activity at 5 uM by KINOMEscan assay relative to control
[24] = tested on: HT-29; assay: Induction of apoptosis in human HT-29 cells assessed as increase in apoptotic bodies after 48 hrs by Hoechst 33342 staining based fluorescence microscopic analysis; format: functional, cell-based
Outline: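 HT29 cells in 24-well plates were treated at 0, 25, 50 or 75 μM for 48 h and fixed 20 min in 4% paraformaldehyde. After Hoechst 33342 staining for 15 min at 37 °C, apoptotic bodies and chromatin condensation were scored by fluorescence microscopy.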

[25] = tested on: SW-620; assay: Cell cycle arrest in human SW620 cells assessed as accumulation at G2-phase at 75 uM after 48 hrs by propidium iodide staining based flow cytometry (reference value: 14.08%); format: functional
[26] = biological target: Angiopoietin-1 receptor (Homo sapiens, UniProt Q02763); assay: Binding affinity to human TIE2 (N804 to T1112 residues) expressed in bacterial expression system by KINOMEscan assay
Chain of Angiopoietin-1 receptor (Q02763 whole entry, the tested form may be a part): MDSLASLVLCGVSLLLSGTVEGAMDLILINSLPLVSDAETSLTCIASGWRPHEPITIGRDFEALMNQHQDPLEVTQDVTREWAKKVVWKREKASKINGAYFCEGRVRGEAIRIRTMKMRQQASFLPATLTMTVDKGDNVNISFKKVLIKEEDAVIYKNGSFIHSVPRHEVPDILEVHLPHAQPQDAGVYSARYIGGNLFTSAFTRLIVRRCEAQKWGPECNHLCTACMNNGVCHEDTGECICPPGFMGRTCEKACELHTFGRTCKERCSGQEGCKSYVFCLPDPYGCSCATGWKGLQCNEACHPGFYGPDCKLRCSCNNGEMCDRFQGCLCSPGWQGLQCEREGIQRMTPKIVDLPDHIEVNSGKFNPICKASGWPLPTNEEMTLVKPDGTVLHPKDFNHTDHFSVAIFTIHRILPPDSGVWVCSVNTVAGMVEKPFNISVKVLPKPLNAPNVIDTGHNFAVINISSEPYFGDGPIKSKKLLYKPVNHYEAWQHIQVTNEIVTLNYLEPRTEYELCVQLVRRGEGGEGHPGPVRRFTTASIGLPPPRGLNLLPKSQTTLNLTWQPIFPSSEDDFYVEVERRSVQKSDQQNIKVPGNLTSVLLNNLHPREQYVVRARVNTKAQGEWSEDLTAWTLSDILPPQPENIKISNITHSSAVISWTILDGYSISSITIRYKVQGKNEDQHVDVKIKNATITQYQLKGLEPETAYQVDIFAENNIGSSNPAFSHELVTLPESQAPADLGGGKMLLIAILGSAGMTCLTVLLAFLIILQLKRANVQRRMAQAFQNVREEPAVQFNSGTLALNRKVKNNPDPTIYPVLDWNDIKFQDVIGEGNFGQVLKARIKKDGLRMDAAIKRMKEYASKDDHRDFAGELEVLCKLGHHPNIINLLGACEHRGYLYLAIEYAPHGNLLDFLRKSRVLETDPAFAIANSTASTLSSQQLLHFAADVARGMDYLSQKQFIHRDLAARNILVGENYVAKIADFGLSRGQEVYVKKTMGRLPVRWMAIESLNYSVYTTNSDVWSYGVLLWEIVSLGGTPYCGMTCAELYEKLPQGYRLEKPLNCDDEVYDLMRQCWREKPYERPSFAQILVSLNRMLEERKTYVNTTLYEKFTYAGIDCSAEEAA

[27] = biological target: Serine/threonine-protein kinase DCLK1 (Homo sapiens) (UniProt O15075); assay: Inhibition of partial length human DCAMKL1 (L270 to A662 residues) expressed in mammalian expression system assessed as residual activity at 5 uM by KINOMEscan assay relative to control
[28] = biological target: MAP kinase-activated protein kinase 2 (Homo sapiens, UniProt P49137); assay: Binding affinity to human MAPKAPK2 (V48 to D345 residues) expressed in bacterial expression system by KINOMEscan assay
Chain of MAP kinase-activated protein kinase 2 (P49137 whole entry, the tested form may be a part): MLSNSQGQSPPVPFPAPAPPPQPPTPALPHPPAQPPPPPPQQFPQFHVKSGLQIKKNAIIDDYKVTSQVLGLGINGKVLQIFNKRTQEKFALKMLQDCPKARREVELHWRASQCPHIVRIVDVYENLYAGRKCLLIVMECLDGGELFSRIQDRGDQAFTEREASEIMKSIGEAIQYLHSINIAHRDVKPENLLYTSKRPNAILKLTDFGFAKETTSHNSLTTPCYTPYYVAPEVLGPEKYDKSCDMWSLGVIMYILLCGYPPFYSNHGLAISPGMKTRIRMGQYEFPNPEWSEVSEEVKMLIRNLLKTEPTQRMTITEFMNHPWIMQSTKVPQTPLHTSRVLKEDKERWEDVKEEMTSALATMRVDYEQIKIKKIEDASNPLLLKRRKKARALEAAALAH

For `CC(C)CN(C(=O)c1cccnc1)c1c2ccccc2c(=O)n2c1[nH]c1ccccc12`, the Activity [1] was “Dose-dependent effect”, the Activity [2] was 98% and the Activity [3] was 83%. For the same compound, the Activity [4] was “Dose-dependent effect”, the Activity [5] was 98% and the Kd [6] was no less than 5 µM. For the same compound, the Activity [7] was 100%, the Activity [8] was 3.1% and the inhibition [9] was “Active”. For the same compound, the Activity [10] was 39.26%, the Kd [11] was no less than 5 µM and the Activity [12] was 100%. The Activity [13] was 88.4%, the Kd [14] was no less than 5 µM and the Activity [15] was “Non-Toxic”. For the same compound, the Activity [16] was 0.7%, the Kd [17] was no less than 5 µM and the Activity [18] was 100%. For the same compound, the Kd [19] was no less than 5 µM, the Kd [20] was no less than 5 µM and the Activity [21] was 43.71%. For the same compound, the Activity [22] was 89%, the Activity [23] was 99% and the Activity [24] was “Dose-dependent effect”. For the same compound, the Activity [25] was 29.26%, the Kd [26] was no less than 5 µM and the Activity [27] was 74%. It also gave a Kd [28] of no less than 5 µM.
